Data reported in PMC7286548 (Cell chemical biology, 2020).
Values belong to the compound of their own block, whether it stands above or below them.

Legend:
PIKfyve [1] = test: Vacuolar enlargement assay in Vero cells; format: cell-based
PI5P4Kα [2] = biological target: T1, PI5P4Kα (Homo sapiens, UniProt P48426); test: Radiometric TLC kinase assay; format: biochemical
T1 sequence (P48426 1-406): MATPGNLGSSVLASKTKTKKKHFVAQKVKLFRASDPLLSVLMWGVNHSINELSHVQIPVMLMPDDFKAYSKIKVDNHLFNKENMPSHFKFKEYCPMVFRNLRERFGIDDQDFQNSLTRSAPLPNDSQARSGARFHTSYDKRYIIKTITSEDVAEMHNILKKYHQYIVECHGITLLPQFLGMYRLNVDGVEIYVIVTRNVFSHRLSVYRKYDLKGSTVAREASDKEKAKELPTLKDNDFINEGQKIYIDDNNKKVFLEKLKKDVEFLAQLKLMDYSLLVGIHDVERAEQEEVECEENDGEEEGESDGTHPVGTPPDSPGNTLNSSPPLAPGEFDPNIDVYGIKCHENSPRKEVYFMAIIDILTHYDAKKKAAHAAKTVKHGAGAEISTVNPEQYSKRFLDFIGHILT
Procedure, shortened: (§1)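 Purified PI5P4K (0.1 μg) was preincubated with DMSO or test compound at various concentrations in 50 mM HEPES pH 7.4, 10 mM MgCl2. Sonicated lipid substrate, 10 μM unlabeled ATP and [γ-32P]ATP were then added. Reaction ran 10 min at room temperature. Radiolabeled PI(4,5)P2 product was quantified by phosphorimager.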

PI5P4Kβ [3] = biological target: T2, PI5P4Kβ (Homo sapiens, UniProt P78356); test: Radiometric TLC kinase assay; format: biochemical
T2 sequence (P78356 1-416): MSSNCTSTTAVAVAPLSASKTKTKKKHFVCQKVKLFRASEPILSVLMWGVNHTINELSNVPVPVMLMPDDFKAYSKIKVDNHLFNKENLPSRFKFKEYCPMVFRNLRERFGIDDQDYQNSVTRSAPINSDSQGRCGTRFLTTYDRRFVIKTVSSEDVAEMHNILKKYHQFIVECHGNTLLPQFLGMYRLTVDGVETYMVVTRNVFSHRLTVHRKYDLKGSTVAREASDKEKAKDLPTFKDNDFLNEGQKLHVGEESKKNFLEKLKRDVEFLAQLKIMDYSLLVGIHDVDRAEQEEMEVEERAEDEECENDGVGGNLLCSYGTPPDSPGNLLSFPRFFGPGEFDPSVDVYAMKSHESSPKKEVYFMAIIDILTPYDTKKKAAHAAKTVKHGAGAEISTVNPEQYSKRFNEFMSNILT
Procedure, shortened: as §1

PI5P4Kα [4] = biological target: T1, PI5P4Kα; test: Intact electrospray MS covalent labeling; format: binding; conditions: within 2 h; 5 μM inhibitor, 37°C
Procedure, shortened: (§2)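 Intact mass read by LC-ESI-MS on reversed phase. Modified site mapped by TCEP (10 mM final) reduction, iodoacetamide (22.5 mM final) alkylation, Asp-N or Glu-C digestion overnight at 37°C, then nanoLC-MS.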

PI5P4Kβ [5] = biological target: T2, PI5P4Kβ; test: Intact electrospray MS covalent labeling; format: binding; conditions: within 2 h; 5 μM inhibitor, 37°C
Procedure, shortened: as §2

PIKfyve [6] = biological target: T3, PIKfyve (Homo sapiens, UniProt Q9Y2I7); test: DiscoverX KINOMEScan; format: binding
T3 sequence (Q9Y2I7 whole entry): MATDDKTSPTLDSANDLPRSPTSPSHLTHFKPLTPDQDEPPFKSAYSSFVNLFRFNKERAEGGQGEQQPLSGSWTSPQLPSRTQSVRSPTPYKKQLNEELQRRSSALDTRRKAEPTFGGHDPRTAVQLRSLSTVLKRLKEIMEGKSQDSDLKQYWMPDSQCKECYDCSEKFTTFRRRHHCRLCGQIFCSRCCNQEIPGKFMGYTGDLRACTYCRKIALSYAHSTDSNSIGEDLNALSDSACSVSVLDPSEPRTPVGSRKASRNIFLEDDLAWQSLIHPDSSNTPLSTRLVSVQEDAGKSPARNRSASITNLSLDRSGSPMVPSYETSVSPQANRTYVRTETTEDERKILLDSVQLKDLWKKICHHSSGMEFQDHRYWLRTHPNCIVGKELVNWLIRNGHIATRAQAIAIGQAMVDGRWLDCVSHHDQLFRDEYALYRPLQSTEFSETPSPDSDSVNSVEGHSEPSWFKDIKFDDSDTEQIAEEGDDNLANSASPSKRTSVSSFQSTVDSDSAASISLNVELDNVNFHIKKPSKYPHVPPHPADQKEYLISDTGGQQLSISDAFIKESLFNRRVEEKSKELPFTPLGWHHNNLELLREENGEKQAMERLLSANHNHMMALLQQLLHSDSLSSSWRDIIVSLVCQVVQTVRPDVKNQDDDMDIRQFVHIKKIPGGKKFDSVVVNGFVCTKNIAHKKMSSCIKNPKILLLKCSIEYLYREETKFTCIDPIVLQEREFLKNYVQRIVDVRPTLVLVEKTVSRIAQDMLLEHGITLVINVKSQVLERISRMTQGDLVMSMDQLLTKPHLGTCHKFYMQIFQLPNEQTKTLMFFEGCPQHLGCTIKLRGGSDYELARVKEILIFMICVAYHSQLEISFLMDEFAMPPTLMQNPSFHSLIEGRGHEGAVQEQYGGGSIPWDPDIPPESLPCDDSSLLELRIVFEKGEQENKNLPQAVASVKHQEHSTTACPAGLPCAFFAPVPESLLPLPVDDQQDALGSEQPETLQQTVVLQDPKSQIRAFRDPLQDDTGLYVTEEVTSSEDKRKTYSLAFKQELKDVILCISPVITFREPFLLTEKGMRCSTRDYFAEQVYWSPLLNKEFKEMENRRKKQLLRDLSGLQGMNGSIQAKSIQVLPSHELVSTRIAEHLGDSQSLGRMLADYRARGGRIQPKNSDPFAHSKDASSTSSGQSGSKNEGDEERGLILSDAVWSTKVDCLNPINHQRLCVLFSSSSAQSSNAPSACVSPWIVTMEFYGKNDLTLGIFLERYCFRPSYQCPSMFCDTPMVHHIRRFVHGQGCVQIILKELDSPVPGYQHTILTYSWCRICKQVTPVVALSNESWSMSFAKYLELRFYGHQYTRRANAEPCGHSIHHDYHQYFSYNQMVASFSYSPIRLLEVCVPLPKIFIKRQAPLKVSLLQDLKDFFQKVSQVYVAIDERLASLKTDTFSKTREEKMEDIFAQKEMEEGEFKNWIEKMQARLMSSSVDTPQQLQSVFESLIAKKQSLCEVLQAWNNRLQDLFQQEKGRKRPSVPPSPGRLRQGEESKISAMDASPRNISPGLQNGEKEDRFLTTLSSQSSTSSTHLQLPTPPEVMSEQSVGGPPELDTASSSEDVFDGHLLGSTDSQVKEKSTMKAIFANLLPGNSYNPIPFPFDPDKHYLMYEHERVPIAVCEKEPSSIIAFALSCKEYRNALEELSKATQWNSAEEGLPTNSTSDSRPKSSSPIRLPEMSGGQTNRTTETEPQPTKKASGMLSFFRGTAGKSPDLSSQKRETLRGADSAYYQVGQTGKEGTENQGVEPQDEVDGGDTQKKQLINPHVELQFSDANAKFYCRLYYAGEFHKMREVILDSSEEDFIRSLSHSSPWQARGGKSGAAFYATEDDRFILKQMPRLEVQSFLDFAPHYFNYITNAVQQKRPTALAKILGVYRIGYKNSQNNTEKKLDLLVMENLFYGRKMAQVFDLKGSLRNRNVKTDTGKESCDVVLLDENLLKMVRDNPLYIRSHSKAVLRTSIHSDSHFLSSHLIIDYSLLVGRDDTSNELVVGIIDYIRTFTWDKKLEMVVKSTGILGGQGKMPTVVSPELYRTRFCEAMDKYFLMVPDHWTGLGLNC

PIKfyve [7] = biological target: T3, PIKfyve; test: Fixed time-point ADP-Glo assay; format: biochemical
PI4P5Kα = PI4P5Kα (Homo sapiens, UniProt Q99755); test: Lipid kinase off-target inhibition assay; format: biochemical; conditions: Fig. S3C
Sequence of PI4P5Kα (Q99755 whole entry): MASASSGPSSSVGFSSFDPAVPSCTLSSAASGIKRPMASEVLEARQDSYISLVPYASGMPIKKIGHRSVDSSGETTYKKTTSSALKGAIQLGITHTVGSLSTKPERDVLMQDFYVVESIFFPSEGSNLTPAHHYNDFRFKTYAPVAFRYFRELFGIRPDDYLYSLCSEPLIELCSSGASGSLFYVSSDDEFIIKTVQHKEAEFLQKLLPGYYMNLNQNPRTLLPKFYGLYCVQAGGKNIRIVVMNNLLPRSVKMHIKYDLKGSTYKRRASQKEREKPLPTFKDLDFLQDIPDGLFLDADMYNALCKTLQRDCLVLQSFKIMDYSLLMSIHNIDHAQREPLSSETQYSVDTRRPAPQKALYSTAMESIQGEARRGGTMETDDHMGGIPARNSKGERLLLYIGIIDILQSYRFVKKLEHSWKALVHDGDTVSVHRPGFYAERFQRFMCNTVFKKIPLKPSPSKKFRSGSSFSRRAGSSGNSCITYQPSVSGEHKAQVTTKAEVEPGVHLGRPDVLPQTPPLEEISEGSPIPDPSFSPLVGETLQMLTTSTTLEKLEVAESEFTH

PI4P5Kβ = PI4P5Kβ (Homo sapiens, UniProt O14986); test: Lipid kinase off-target inhibition assay; format: biochemical; conditions: Fig. S3C
Sequence of PI4P5Kβ (O14986 whole entry): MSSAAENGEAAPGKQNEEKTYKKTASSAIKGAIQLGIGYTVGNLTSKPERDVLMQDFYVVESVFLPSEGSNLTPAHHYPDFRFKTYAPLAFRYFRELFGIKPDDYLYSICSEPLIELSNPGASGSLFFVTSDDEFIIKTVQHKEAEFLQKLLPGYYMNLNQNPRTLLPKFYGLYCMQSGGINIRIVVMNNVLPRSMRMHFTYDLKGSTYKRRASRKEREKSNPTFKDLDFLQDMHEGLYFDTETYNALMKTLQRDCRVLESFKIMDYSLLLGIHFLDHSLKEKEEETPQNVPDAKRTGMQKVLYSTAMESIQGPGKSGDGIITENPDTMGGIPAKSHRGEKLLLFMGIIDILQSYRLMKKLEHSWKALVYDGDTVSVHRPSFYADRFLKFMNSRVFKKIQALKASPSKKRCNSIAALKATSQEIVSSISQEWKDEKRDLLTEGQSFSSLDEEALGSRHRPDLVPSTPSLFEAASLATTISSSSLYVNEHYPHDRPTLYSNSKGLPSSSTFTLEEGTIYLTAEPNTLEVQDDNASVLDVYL

PI4P5Kγ = PI4P5Kγ (Homo sapiens, UniProt O60331); test: Lipid kinase off-target inhibition assay; format: biochemical; conditions: Fig. S3C
Sequence of PI4P5Kγ (O60331 whole entry): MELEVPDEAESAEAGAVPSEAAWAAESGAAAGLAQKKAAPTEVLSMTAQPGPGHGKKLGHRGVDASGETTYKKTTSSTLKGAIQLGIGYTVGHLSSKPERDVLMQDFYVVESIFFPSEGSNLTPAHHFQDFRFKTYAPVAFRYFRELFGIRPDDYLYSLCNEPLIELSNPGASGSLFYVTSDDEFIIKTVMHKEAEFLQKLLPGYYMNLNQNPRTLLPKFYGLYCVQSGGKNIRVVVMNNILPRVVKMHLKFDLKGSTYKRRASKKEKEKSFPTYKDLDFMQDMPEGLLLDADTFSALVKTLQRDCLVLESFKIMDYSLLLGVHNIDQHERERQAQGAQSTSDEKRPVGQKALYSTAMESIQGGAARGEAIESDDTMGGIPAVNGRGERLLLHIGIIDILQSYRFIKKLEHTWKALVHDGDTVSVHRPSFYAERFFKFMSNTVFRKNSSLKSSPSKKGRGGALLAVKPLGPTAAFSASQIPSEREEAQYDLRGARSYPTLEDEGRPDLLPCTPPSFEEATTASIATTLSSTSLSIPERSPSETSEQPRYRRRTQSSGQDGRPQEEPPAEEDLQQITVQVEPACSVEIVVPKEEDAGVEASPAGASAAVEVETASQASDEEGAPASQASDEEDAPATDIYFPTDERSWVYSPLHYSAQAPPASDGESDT

[8] = biological target: top off-targets except for BRK and ABL1; test: Z'LYTE kinase assay; format: biochemical; conditions: Fig. S4A
Procedure, shortened: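 ATP at apparent Km. Kinases tested were TYK2, RPS6KA4 (MSK2), CSNK2A2 (CK2α2), KIT and PDGFRB.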

PI5P4K = test: Competitive streptavidin pulldown after pre-treating HEK293T cells; format: cell-based
Procedure, shortened: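 HEK293T cells grown to 90–95% confluence were pretreated 6h with DMSO or varying test compound concentrations, then washed twice in cold PBS. Lysis on ice 60 min with protease inhibitors, cleared 20,000 × g 15 min at 4°C, protein-equalized by BCA. Lysates were rotated overnight at 4°C with 1 μM biotinylated probe, then 2h at RT, then on streptavidin resin 2h at 4°C. Beads washed ×5, boiled in LDS 95°C 10 min, immunoblotted.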

AML/ALL cell lines = test: 72 h Cell-Titer Glo proliferation assay; format: cell-based; conditions: all six AML/ALL cell lines
Procedure, shortened: (§3)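 Cells plated in 96- or 384-well format and treated with test compound over a concentration range for 72h. Viability read by CellTiter-Glo luminescence. Leukemia lines cultured per ATCC/DSMZ recommendations in 5% CO2. K562 and KU812F came from an outside lab.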

K562 and KU812F = test: Proliferation of BCR-ABL translocation containing cell lines; format: cell-based; conditions: Fig. S4C
Procedure, shortened: as §3

HeLa cells [9] = test: TFEB nuclear localization immunofluorescence; format: cell-based; conditions: 0.25-1.0 μM overnight
HeLa cells [10] = test: RFP-GFP-LC3B tandem sensor autophagy flux assay; format: cell-based; conditions: 1 μM, 16 hours
Procedure, shortened: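 HeLa cells (DMEM, 10% FBS) on coverslip-bottomed dishes were transduced with 40 particles/cell of the RFP-GFP-LC3B tandem sensor and cultured 16–24h. They were then exposed to DMSO, 50 μM chloroquine or 1 μM test compound for 16h. Live imaging at 37°C in phenol red-free DMEM by spinning-disk confocal microscopy.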

PI5P4Kγ = biological target: T4, PI5P4Kγ (Homo sapiens, UniProt Q8TBX8); test: Radiometric TLC kinase assay; format: biochemical; conditions: Fig. S1B-C
T4 sequence (Q8TBX8 1-421): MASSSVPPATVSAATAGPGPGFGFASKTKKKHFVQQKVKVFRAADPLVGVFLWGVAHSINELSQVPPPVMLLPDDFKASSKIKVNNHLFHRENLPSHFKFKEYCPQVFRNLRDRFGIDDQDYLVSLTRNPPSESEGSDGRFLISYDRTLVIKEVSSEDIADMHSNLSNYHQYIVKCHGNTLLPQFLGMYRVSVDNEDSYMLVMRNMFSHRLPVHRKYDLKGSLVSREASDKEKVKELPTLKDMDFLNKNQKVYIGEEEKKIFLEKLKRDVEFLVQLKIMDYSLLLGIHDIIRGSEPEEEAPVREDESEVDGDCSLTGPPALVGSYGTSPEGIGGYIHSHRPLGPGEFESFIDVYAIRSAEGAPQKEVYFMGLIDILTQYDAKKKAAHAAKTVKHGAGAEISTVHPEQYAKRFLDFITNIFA

SMILES: Cc1cccc(/C=N/Nc2cc(N3CCOCC3)nc(OCCc3ccccn3)n2)c1 [apilimod, reference compound]
concentration causing substantial vacuolar enlargement (PIKfyve [1]; positive control): 10 nM

SMILES: CN(C)C/C=C/C(=O)Nc1ccc(C(=O)Nc2cccc(Nc3cc(-c4c[nH]c5ccccc45)ncn3)c2)cc1 [THZ-P1-2]
inhibition of PI-4,5-P2 formation (PI5P4Kα [2]; 0.7 μM): approximately 75% | inhibition of PI-4,5-P2 formation (PI5P4Kβ [3]; 0.7 μM): ~50% | covalent labeling (PI5P4Kα [4]): 100% | covalent labeling (PI5P4Kβ [5]): 100% | % DMSO control (PIKfyve [6]): 6.4 % DMSO control | IC50 (PIKfyve [7]): 40 nM | IC50 (in words) (PI4P5Kα): low micromolar | IC50 (in words) (PI4P5Kβ): low micromolar | IC50 (in words) (PI4P5Kγ): low micromolar | inhibition of PIKfyve in cells (in words) (PIKfyve [1]; 1 μM): failed to show inhibition | IC50 (in words) [8]: micromolar range | earliest time of on-target engagement in washout pulldown (PI5P4K; 1 μM compound treatment, washout at 2 and 4 hours): 2 h | competition of pulldown by 1 μM dtb-THZ-P1-2 (in words) (PI5P4K; pre-treatment of HEK293T cells): compete and block pulldown | anti-proliferative IC50 (in words) (AML/ALL cell lines): low micromolar range | potency at killing cells versus imatinib, nilotinib and dasatinib (in words) (K562 and KU812F): markedly less potent | nuclear TFEB accumulation (in words) (HeLa cells [9]): increase | GFP signal of RFP-GFP-LC3B sensor (in words) (HeLa cells [10]): marked increase | RFP signal of RFP-GFP-LC3B sensor (in words) (HeLa cells [10]): moderate increase

inhibition of kinase activity (in words) (PI5P4Kα [2]; Fig. S1B-C): inhibit | inhibition of kinase activity (in words) (PI5P4Kβ [3]; Fig. S1B-C): inhibit | inhibition of kinase activity (in words) (PI5P4Kγ): inhibit
SMILES: CN(C)C/C=C/C(=O)Nc1cccc(C(=O)Nc2ccc(Nc3nccc(-c4cccnc4)n3)cc2)c1 [JNK-IN-7, reference compound]
